Measured values of several laboratories.
Lines come from different studies, so protocols differ.
Target: MAP kinase-interacting serine/threonine-protein kinase 1 (MKNK1, Homo sapiens, UniProt Q9BUB5)

| SMILES | test | conditions | endpoint | value |
| --- | --- | --- | --- | --- |
| Cn1cncc1[C@](O)(COc1ccc(C#N)cc1-c1ccc(OC(F)(F)F)cc1)c1ccc(C#N)cc1 | cell-free assay, competition with immobilised ligand | 1 µM | remaining binding | 68% |
| Nc1ncc(-c2nc(N3CCOCC3)nc(N3CCOCC3)n2)c(C(F)F)n1 | binding, competition with immobilised ligand | 10 µM | remaining binding | 45% |
| COc1ncccc1-c1cnn2ccc(N3CCN(C(=O)OC(C)C)CC3)nc12 | binding, competition with immobilised ligand | 1 µM | remaining binding | 100% |
| Cc1nn(C)cc1-c1nc2c(N3CCN(Cc4ccc(Cl)cc4)CC3)c(Cl)cnc2[nH]1 | binding, competition with immobilised ligand | 1 µM | remaining binding | 100% |
| O=c1[nH]c2ccccc2n1C1CCN(Cc2ccc(-c3[nH]c4cc5ncnc5cc4nc3-c3ccccc3)cc2)CC1 | cell-free assay | 0.5 µM | remaining signal | 104% |
| COc1cc(Nc2ncc(F)c(Nc3ccc4c(n3)NC(=O)C(C)(C)O4)n2)cc(OC)c1OC | binding, competition with immobilised ligand | 10 µM | inhibition | 9% |
| N#CC1(c2ccccn2)CCN(Cc2cc(C(=O)O)c(=O)n3ccccc23)CC1 | cell-free assay, competition with immobilised ligand | 1 µM | remaining binding | 85% |
| CC(C)(C)c1cc(C=C(C#N)C#N)cc(Br)c1O | enzyme activity, inhibitor | 0.5 µM | remaining activity | 95.9% |
